From ChEMBL document CHEMBL1149866, “Cytotoxic diterpenoids from Euphorbia helioscopia” (J Nat Prod, 2008)

How the values were obtained:
[1] = tested on: MDA-MB-231; experiment: Cytotoxicity against human MDA-MB-231 cells by MTT method; type: functional, cell-based
In short: (§1)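 HeLa (human cervical carcinoma) and MDA-MB-231 (breast tumor) cells; MTT viability read-out run per a previously published protocol; IC50 determined; adriamycin as positive control.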

[2] = tested on: HeLa; experiment: Cytotoxicity against human HeLa cells by MTT method; type: functional, cell-based; in short: as §1

| SMILES | IC50 [1] | IC50 [2] |
| --- | --- | --- |
| CC(=O)O[C@@H]1C[C@@H](OC(C)=O)C(C)(C)[C@H](O)[C@H]2O[C@@]3(C[C@H](C)[C@H](OC(=O)c4ccccc4)[C@@H]3/C=C/1C)[C@@H](OC(C)=O)[C@H]2C | > 10 µM | > 10 µM |
| CC(=O)O[C@@H]1[C@H](C)/C=C/C(C)(C)C(=O)C[C@@H](OC(=O)c2ccccc2)/C(CO)=C/[C@H]2[C@@H](OC(=O)c3ccccc3)[C@H](C)C[C@]12OC(C)=O | > 10 µM | > 10 µM |
| CC(=O)O[C@@H]1C[C@@H](OC(C)=O)C(C)(C)/C=C/[C@H](C)[C@H](OC(C)=O)[C@@]2(O)C[C@H](C)[C@H](OC(=O)c3ccccc3)[C@@H]2/C=C/1C [EUPHORNIN] | 13.4 µM | 3.1 µM |
| CC(=O)O[C@@H]1C[C@@H](O)C(C)(C)/C=C/[C@H](C)[C@H](OC(C)=O)[C@@]2(O)C[C@H](C)[C@H](OC(=O)c3ccccc3)[C@@H]2/C=C/1C [EUPHORNIN B] | > 10 µM | > 10 µM |
| CC(=O)O[C@@H]1[C@H](C)/C=C/C(C)(C)C(=O)C[C@@H](OC(=O)c2ccccc2)/C(C)=C/[C@H]2[C@@H](OC(=O)c3ccccc3)[C@H](C)C[C@]12OC(C)=O [EUPHOSCOPIN C] | > 10 µM | > 10 µM |
| CC(=O)O[C@@H]1C[C@@H](OC(C)=O)C(C)(C)/C=C/[C@H](C)[C@H](OC(C)=O)[C@@]2(O)C[C@H](C)[C@H](OC(=O)c3ccccc3)[C@@H]2/C=C/1CO | > 10 µM | > 10 µM |
| CC1=C2C=C3CC[C@@H]4C(C)(C)[C@H](O)CC[C@@]4(C)[C@@H]3C[C@H]2OC1=O [HELIOSCOPINOLIDE A] | 2.1 µM | 0.11 µM |
| CC(=O)O[C@@H]1[C@H]2O[C@@]3(C[C@H](C)[C@H](OC(=O)c4ccccc4)[C@@H]3/C=C(\C)[C@H](OC(C)=O)C[C@@H](OC(C)=O)C1(C)C)[C@@H](OC(C)=O)[C@H]2C | > 10 µM | > 10 µM |
| CC(=O)O[C@H]1[C@@H](C)/C=C/C(C)(C)[C@H](O)C[C@@H](O)/C(C)=C/[C@H]2[C@@H](OC(=O)c3ccccc3)[C@@H](C)C[C@@]21O | > 10 µM | > 10 µM |
